This note sets out measurements from ChEMBL document CHEMBL2380217, “Design, synthesis, and biological evaluation of aminoalkylindole derivatives as cannabinoid receptor ligands with potential for treatment of alcohol abuse” (J Med Chem, 2013).

As a reminder, the inhibition is the drop in the measured response relative to a control, in per cent. What is called Ki is a measure of affinity in units of concentration, obtained from inhibition or displacement. By IC50 is commonly meant the point on the concentration scale where inhibition reaches its midpoint.

Calls of active or inactive are those of the source. No cut-off for these calls is given here.

The test system of data set [1] is Mus musculus. In words: Antagonist activity at CB1 receptor in Swiss mouse assessed as reduction in hypothermic effect at 10 mg/kg, ip administered 30 mins prior to JWH-073 addition. In kind it is functional, organism-based. Set-up: dose 10 mg/kg. A digest of the protocol: (§1)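 Male NIH Swiss mice (25–30 g) with glass-encapsulated radiotelemetry probes implanted in the peritoneal cavity; at least 7 days of recovery, housed singly. Baseline recorded for at least 1 hr, then i.p. injection of drug or vehicle. […] Groups of 4–8. One-way ANOVA with Tukey.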

For data set [2], the system named is Mus musculus. Kind of data set: Inhibition of ethyl alcohol-induced conditioned place preference in Swiss mouse at 10 mg/kg, ip administered 1 hr prior to ethyl alcohol pairing. In kind it is functional, organism-based. Set-up: dose 10 mg/kg. A digest of the protocol: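 Male NIH Swiss mice in 3-compartment chambers. 30-min pre-test to find preferred side. Then Mon–Thu daily: saline in the preferred side (30 min) and, ~4 h later, 2 g/kg ethanol in the non-preferred side (30 min). Compound 10 mg/kg given 1 h before each ethanol pairing. Friday post-test; score = post minus pre time on the ethanol side. One-way ANOVA with Tukey.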

In data set [3] the target is Cannabinoid receptor 2 (Mus musculus) (UniProt P47936). In words: Displacement of [3H]CP-55940 from mouse […] CB2 receptor at 1 uM after 90 mins by scintillation counting analysis. It is filed as tissue-based. A digest of the protocol:
(§2)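 Buffer: 50 mM Tris, 0.05% BSA, 0.1% ethanol; triplicate. Non-specific binding with 10 μM WIN-55,212-2. Bound ligand collected by GF/B filtration and counted by liquid scintillation. Specific binding expressed as % of that without competitor.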
(Displacement assays read how much labelled ligand stays bound in the presence of the test substance.)

Data set [4] concerns Mus musculus. In words: Toxicity in Swiss mouse assessed as reduction in body weight at 10 mg/kg, ip for 10 days. The note with it: in vivo, 240 h. More on the design: dose 10 mg/kg, route intraperitoneal. It is filed as organism-based. The method, boiled down:
(§3)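 Male NIH Swiss mice in a two-bottle home-cage choice, 10% (v/v) ethanol vs water, 24 h access. Intake read twice weekly and bottle positions switched. Preference = ethanol/total fluid × 100. After stable baseline (<10% variation over 3 days), 10 mg/kg i.p. daily for 10 days. Vehicle: 8% Tween/92% water, given for 10 days. Body weight tracked.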

Data set [5] has as its target Cannabinoid receptor 1 (Mus musculus) (UniProt P47746). In words: Agonist activity at CB1 receptor in mouse Neuro2a cells assessed as inhibition of forskolin-stimulated adenylyl cyclase activity at 10 uM after 15 mins by liquid scintillation spectrophotometry. It is filed as functional, cell-based. The method, boiled down: (§4)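 Neuro2A-WT (endogenous CB1), CHO-hCB2 or CHO-WT cells, 4 million per well, attached overnight. Labelled 4 h at 37 °C with [3H]adenine 2.5 μCi/mL plus 0.5 mM IBMX. Then 15 min at 37 °C in KRH buffer with 0.5 mM IBMX, 10 μM forskolin, and vehicle (0.2% ethanol) or compound (0.1 nM–10 μM), triplicate. Stopped with HCl; [3H]cAMP isolated on acidic alumina, counted by scintillation. Expressed as % of vehicle cAMP. Antagonist added 5 min before agonist.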

The test system of data set [6] is Mus musculus. Kind of data set: Reduction in ethyl alcohol preference in Swiss mouse at 10 mg/kg, ip for 10 days. In kind it is functional, organism-based. Set-up: dose 10 mg/kg. The method, boiled down: as §3
Data set [7] concerns Mus musculus. Kind of data set: Toxicity in Swiss mouse assessed as alteration in total fluid intake at 10 mg/kg, ip for 10 days. In kind it is organism-based. More on the design: dose 10 mg/kg, route intraperitoneal. The note with it: in vivo, 240 h. The method, boiled down: as §3
Data set [8] concerns the target T1, Cannabinoid receptor 2 (Homo sapiens, UniProt P34972). In words: Agonist activity at human CB2 receptor transfected in CHO cells assessed as inhibition of forskolin-stimulated adenylyl cyclase activity at 10 uM after 15 mins by liquid scintillation spectrophotometry. In kind it is functional, cell-based. A digest of the protocol: as §4
In data set [9] the target is Cannabinoid receptor 1 (Mus musculus) (UniProt P47746). In words: Displacement of [3H]CP-55940 from mouse brain CB1 receptor at 1 uM after 90 mins by scintillation counting analysis. It is filed as tissue-based. A digest of the protocol: as §2
For data set [10] the target is unchanged. In words: Antagonist activity at CB1 receptor in mouse Neuro2a cells assessed as forskolin-stimulated adenylyl cyclase activity at 1 uM after 15 mins by liquid scintillation spectrophotometry in presence of JWH-073. It is filed as functional, cell-based. The method, boiled down: as §4
The next data set has as its system CHO. Kind of data set: Effect on adenylyl cyclase activity in wild type CHO cells at 10 uM. It is filed as cell-based. To be noted: Cricetulus griseus. A digest of the protocol:
as §4

Another data set has as its target Cannabinoid receptor 1 (Mus musculus, UniProt P47746). Kind of data set: Agonist activity at CB1 receptor in mouse Neuro2a cells assessed as inhibition of forskolin-stimulated adenylyl cyclase activity after 15 mins by liquid scintillation spectrophotometry. It is filed as functional, cell-based. The method, boiled down: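 Neuro2A cells with endogenous CB1, plated overnight to 80–90% confluency, labelled 4 h at 37 °C with [3H]adenine (2.5 μCi/mL) plus 0.5 mM IBMX. Then 15 min at 37 °C in Krebs Ringer HEPES with 0.5 mM IBMX, 10 μM forskolin and compound (0.1 nM–10 μM; 10 μM for the screen) or 0.2% ethanol vehicle, in triplicate. HCl stop, alumina column. [3H]cAMP is given as % of vehicle.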

The target of data set [11] is T1, Cannabinoid receptor 2. In words: Agonist activity at human CB2 receptor transfected in CHO cells assessed as inhibition of forskolin-stimulated adenylyl cyclase activity after 15 mins by liquid scintillation spectrophotometry. In kind it is functional, cell-based. The method, boiled down: as §4
In data set [12] the test system is Mus musculus. Kind of data set: Agonist activity at CB1 receptor in Swiss mouse assessed as hypothermic effect at 10 mg/kg, ip. In kind it is functional, organism-based. More on the design: dose 10 mg/kg. A digest of the protocol: as §1

Cannabinoid receptor 2 (Mus musculus), sequence (P47936 whole entry): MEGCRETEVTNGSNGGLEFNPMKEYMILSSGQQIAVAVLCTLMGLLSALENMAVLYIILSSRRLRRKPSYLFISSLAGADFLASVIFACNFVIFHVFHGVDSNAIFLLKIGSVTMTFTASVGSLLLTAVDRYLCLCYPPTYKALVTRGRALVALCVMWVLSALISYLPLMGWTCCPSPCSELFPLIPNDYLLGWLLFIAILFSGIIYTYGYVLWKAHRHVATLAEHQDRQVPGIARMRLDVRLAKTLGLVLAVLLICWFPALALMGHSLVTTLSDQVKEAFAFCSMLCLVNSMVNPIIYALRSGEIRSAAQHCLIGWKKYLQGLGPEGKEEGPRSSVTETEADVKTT
Cannabinoid receptor 1 (Mus musculus), sequence (P47746 whole entry): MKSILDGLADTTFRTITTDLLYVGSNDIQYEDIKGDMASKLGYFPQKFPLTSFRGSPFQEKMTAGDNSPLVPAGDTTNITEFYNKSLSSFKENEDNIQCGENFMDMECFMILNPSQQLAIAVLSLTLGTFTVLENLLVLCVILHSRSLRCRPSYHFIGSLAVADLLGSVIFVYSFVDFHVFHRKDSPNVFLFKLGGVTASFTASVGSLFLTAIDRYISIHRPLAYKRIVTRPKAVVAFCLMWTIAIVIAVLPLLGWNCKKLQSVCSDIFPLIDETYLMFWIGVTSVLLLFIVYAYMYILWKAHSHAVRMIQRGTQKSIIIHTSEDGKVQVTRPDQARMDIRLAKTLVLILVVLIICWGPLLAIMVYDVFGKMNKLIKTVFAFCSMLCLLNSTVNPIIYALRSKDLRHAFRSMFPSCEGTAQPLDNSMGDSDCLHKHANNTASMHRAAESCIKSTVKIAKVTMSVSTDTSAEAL
Cannabinoid receptor 1, sequence (P47746 whole entry): as above
T1 sequence (P34972 whole entry): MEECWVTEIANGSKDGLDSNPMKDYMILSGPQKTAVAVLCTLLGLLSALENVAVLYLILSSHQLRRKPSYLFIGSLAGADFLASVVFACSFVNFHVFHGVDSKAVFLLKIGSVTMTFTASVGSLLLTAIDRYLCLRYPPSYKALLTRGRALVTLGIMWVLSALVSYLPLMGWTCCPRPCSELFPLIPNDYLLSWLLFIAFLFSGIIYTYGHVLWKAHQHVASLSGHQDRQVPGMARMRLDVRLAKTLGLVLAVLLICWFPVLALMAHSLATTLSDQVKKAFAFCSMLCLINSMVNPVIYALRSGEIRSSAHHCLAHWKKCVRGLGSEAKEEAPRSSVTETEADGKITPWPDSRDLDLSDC

As for `CCCCn1cc(-c2ccc3ccccc3c2)c2cccc(OC)c21`, the result (with Mus musculus [1]; with Mus musculus [2]; in the data set on Mus musculus [6]; in data set [10]) was Active. Besides, the Activity in data set [3] is 91%; in the data set with Mus musculus [4] it was “Non-toxic”; in the data set with Mus musculus [7] it was “Toxic”; in data set [9], 82%. For the same compound, the inhibition in [5] amounted to 16%; at Cannabinoid receptor 2 [8] it was 20.8%. Moreover, the result in the data set on CHO was inactive.
With `CCCCn1cc(C(=O)c2cccc3ccccc23)c2cc(O)ccc21`, the Activity in data set [3] worked out at 91%; in data set [9] it was 97%. Also, the inhibition came to 39% in data set [5] and 37% on Cannabinoid receptor 2 [8].
With `COc1cccc2c(C(=O)c3cccc4ccccc34)cn(CCN3CCOCC3)c12`, the Activity in data set [3] and in data set [9] was 100% throughout. In addition, the inhibition in data set [5] was 39%; on Cannabinoid receptor 2 [8], 37%.
On to `CCCCn1cc(C(=O)Cc2cccc(F)c2F)c2cccc(OC)c21`, for which the Activity is 97% in [3] and 80% in [9]. Besides, the results for the inhibition (in data set [5]; at Cannabinoid receptor 2 [8]) were 35% and -6%, respectively.
`CCCCn1cc(C(=O)c2cccc3ccccc23)c2ccccc21`: the Ki is 12.9 nM on Cannabinoid receptor 1 and 9.8 nM at Cannabinoid receptor 2 [11]. Also, in the data set with Mus musculus [12], the outcome was Active.
Consider `CCCCn1cc(C(=O)c2cccc3ccccc23)c2cc(OC)ccc21`, for which the Activity in data set [3] and in data set [9] was 90% throughout. Moreover, the figures for the inhibition (in data set [5]; on Cannabinoid receptor 2 [8]) were 47% and 31%, respectively.
`CCCCCCC(C)(C)c1ccc([C@@H]2C[C@H](O)CC[C@H]2CCCO)c(O)c1`: the inhibition in [5] amounted to 45%.
`CCCCn1cc(C(=O)Cc2ccc(OC)cc2)c2cccc(OC)c21`: the Activity turned out to be 64% in [3] and 38% in data set [9].
For `CCCCn1cc(C(=O)Cc2cccc(F)c2)c2cccc(OC)c21` the same measures were 91% and 63%.
For `CCCCn1cc(C(=O)c2cccc3ccccc23)c2cccc(OC)c21`, the Activity in [3] turned out to be 100%; in [9] it was 93%. Also, the inhibition was determined as 51% in data set [5] and 52% on Cannabinoid receptor 2 [8].
The corresponding values for `CCCCn1cc(C(=O)c2ccc(F)cc2)c2cccc(OC)c21` are 99%, 84%, 45% and 38%.
As to `CCCCn1cc(C(=O)Cc2ccc(F)cc2)c2cccc(CC)c21`, the Activity in [3] came out at 88%; in [9] it was 63%.
For `CCCCn1cc(C(=O)Cc2ccc(O)cc2)c2cccc(O)c21` the same measures were 10% and 10%.
For the compound `CCCCn1cc(C(=O)c2cccc3ccccc23)c2cccc(O)c21`, the IC50 on Cannabinoid receptor 1 came to 225 nM. The values for the Ki at Cannabinoid receptor 1 and at Cannabinoid receptor 2 [11] were 24.2 nM and 78.3 nM, respectively. In addition, the Activity came out at 90% in data set [3] and 99% in data set [9]. Further, the inhibition in data set [5] is 55%; at Cannabinoid receptor 2 [8], 38%.
Turning to `CCCCn1cc(-c2cccc3ccccc23)c2cccc(OC)c21`, the figures for the Activity in data set [3] and in data set [9] were 97% and 98%, respectively. In addition, the inhibition turned out to be 39% in data set [5] and 37% at Cannabinoid receptor 2 [8].
For the compound `CCCCn1cc(C(=O)Cc2ccccc2)c2cccc(OC)c21`, the Activity in data set [3] is 91%; in data set [9], 69%. In addition, the inhibition turned out to be 34% in data set [5] and 16% at Cannabinoid receptor 2 [8].
The corresponding values for `CCCCn1cc(C(=O)Cc2ccc(F)cc2)c2cccc(OC)c21` are 80%, 55%, -4% and 22%.
The corresponding values for `CCCCn1cc(C(=O)Cc2ccccc2F)c2cccc(OC)c21` are 99%, 84%, 45% and 1%.
In the case of `Cc1c(C(=O)NN2CCCCC2)nn(-c2ccc(Cl)cc2Cl)c1-c1ccc(Cl)cc1` [RIMONABANT], the result in the data set on Mus musculus [2] and with Mus musculus [6] was Active. In addition, the Activity result with Mus musculus [4] and with Mus musculus [7] was “Toxic” throughout.
Regarding `CCCCn1cc(C(=O)Cc2cccc3ccccc23)c2cccc(OC)c21`, the Activity in data set [3] was 91%; in data set [9], 81%. In addition, the inhibition in data set [5] is 34%.
As for `CCCCn1cc(Cc2cccc3ccccc23)c2cccc(OC)c21`, the result (in the data set on Mus musculus [1]; with Mus musculus [2]; in the data set with Mus musculus [6]; in [10]) was Active. In addition, the Activity was 97% in data set [3], “Non-toxic” in the data set with Mus musculus [4], “Toxic” in the data set on Mus musculus [7] and 90% in [9]. Besides, the inhibition in data set [5] stood at 18%; on Cannabinoid receptor 2 [8], 33%. The result with CHO was inactive.
As for `CCCCn1cc(C(=O)Cc2ccc(F)c(F)c2)c2cccc(OC)c21`, the Activity worked out at 80% in [3] and 41% in data set [9].
For `CCCCn1cc(C(=O)Cc2ccc(F)cc2)c2cccc(O)c21` the same measures were 10% and 29%.
As to `CCCCn1cc(C(=O)Cc2ccccc2)c2cccc(O)c21`, the Activity in data set [3] amounted to 20%; in [9], 21%.
In the case of `CC1=CC[C@@H]2[C@@H](C1)c1c(O)cc(CC#CCCCNS(C)(=O)=O)cc1OC2(C)C`, in data set [10], the outcome was Active.
Turning to `CCCCn1cc(C(=O)Cc2cccc3ccccc23)c2cccc(O)c21`, the Activity came to 21% in data set [3] and 37% in data set [9].
